These results are taken from ChEMBL document CHEMBL1649135, “Use of a surface plasmon resonance method to investigate antibiotic and plasma protein interactions” (Antimicrob Agents Chemother, 2009).

Data set [1] concerns Staphylococcus aureus. Nature of the data set: Antimicrobial activity against Staphylococcus aureus CIP 76.25 by microdilution method in presence of 0.1% alpha-1-acid glycoprotein. The data set is classed as functional. In a few lines: (§1)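 Broth microdilution MICs against S. aureus CIP 76.25 by CLSI (formerly NCCLS) standard methods, run in duplicate. Each test medium was supplemented with one serum component: 50% human serum, 4% HSA, 0.1% AGP or 1.6% human gamma globulins. These levels were chosen to match normal physiological concentrations. MIC was read as in standard testing.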

Data set [2] concerns Staphylococcus aureus. Briefly: Antimicrobial activity against Staphylococcus aureus CIP 76.25 by microdilution method in presence of 4% human serum albumin. The data set is classed as functional. The procedure, abridged: as §1
Data set [3] concerns Staphylococcus aureus. Nature of the data set: Antimicrobial activity against Staphylococcus aureus CIP 76.25 by microdilution method in presence of 50% human serum. It is filed as functional. The procedure, abridged: as §1
On the technique in general: Dilution methods test growth across graded concentrations, often in twofold steps.

For data set [4], the system named is Staphylococcus aureus. Nature of the data set: Antimicrobial activity against Staphylococcus aureus CIP 76.25 by microdilution method. The data set is classed as functional. In a few lines:
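S. aureus CIP 76.25 MICs determined in duplicate by CLSI standard broth microdilution.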

Data set [5] concerns Staphylococcus aureus. Nature of the data set: Antimicrobial activity against Staphylococcus aureus CIP 76.25 by microdilution method in presence of 1.6% gamma globulin. The data set is classed as functional. In a few lines: as §1
In data set [6] the target is T1, Albumin (Homo sapiens, UniProt P02768). Nature of the data set: Binding affinity to first site on human serum albumin by SPR. It is filed as ADME. In a few lines:
(§2)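 SPR on a BIACORE 3000 at 25°C. HSA was amine-coupled to a CM5 chip at 40 µg/ml in 10 mM acetate, pH 5.2. Drug was injected from 400 µM to 0.1 µM in twofold dilutions in PBS with 5% DMSO at 50 µl/min, with 30 s association and 30 s dissociation. Responses were reference-subtracted, read 10 s into the injection and DMSO-corrected. Dose-response curves gave KD or fraction of sites occupied.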
In general terms: SPR reads the build-up and loss of mass on a sensor chip optically.

The nature of data set [7]: Binding affinity to human alpha-1-acid glycoprotein assessed as compound binding sites level by SPR. It is filed as ADME. In a few lines:
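Ranking by SPR at 25°C. AGP was PDEA-modified and thiol-coupled to a CM5 chip; a reference surface carried no protein. Drugs at 250 µM in PBS with 5% DMSO were injected in randomized duplicates for 30 s at 50 µl/min. Responses were DMSO-calibration-corrected and normalized to a 10,000-RU immobilization level. Experiments were run in triplicate, mean ± SE.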

A short description of data set [8]: Protein binding in serum. The data set is classed as ADME, cell-free. The following applies: read-out: PB (converted).
Data set [9] deals with T1, Albumin. Briefly: Binding affinity to human serum albumin assessed as fraction of binding sites occupied by compound at 22 to 44 ug/ml by SPR. The data set is classed as ADME. The settings on record: isolated protein. In a few lines: (§3)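 HSA amine-coupled on CM5 chip at 25°C, with a reference flow cell lacking protein. Compound in PBS with 5% DMSO, injected at 400 to 0.1 µM in twofold dilutions, 50 µl/min, 30 s association and 30 s dissociation. Reference-subtracted responses read 10 s into injection and DMSO-corrected. Fraction of sites occupied plotted against drug concentration from dose-response curves.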

Data set [10] addresses T1, Albumin. Nature of the data set: Binding affinity to human serum albumin assessed as fraction of binding sites occupied by compound at 180 ug/ml by SPR. It is filed as ADME. The settings on record: isolated protein. The procedure, abridged: as §3
In data set [11] the target is T1, Albumin. Nature of the data set: Binding affinity to human serum albumin assessed as fraction of binding sites occupied by compound at 146 to 220 ug/ml by SPR. The settings on record: isolated protein. It is filed as ADME. The procedure, abridged: as §2
Data set [12] deals with T1, Albumin. Briefly: Binding affinity to human serum albumin assessed as fraction of binding sites occupied by compound at 20 ug/ml by SPR. The data set is classed as ADME. The settings on record: isolated protein. In a few lines: as §3
In data set [13] the target is T1, Albumin. Briefly: Binding affinity to human serum albumin assessed as fraction of binding sites occupied by compound at 160 ug/ml by SPR. The data set is classed as ADME. The following applies: isolated protein. The procedure, abridged: as §3
For data set [14], the target named is T1, Albumin. Nature of the data set: Binding affinity to human serum albumin assessed as fraction of binding sites occupied by compound at 215 to 430 ug/ml by SPR. It is filed as ADME. The settings on record: isolated protein. In a few lines:
as §3

The target in data set [15] is T1, Albumin. Nature of the data set: Binding affinity to human serum albumin assessed as fraction of binding sites occupied by compound at 130 to 180 ug/ml by SPR. The data set is classed as ADME. The settings on record: isolated protein. The procedure, abridged: as §2
Data set [16] concerns the target T1, Albumin. Nature of the data set: Binding affinity to human serum albumin assessed as fraction of binding sites occupied by compound at 7 to 15 ug/ml by SPR. It is filed as ADME. The settings on record: isolated protein. The procedure, abridged:
as §2

In data set [17] the target is T1, Albumin. Nature of the data set: Binding affinity to human serum albumin assessed as fraction of binding sites occupied by compound at 60 ug/ml by SPR. It is filed as ADME. The following applies: isolated protein. The procedure, abridged: as §2
The target in data set [18] is T1, Albumin. Nature of the data set: Binding affinity to human serum albumin assessed as fraction of binding sites occupied by compound at 120 ug/ml by SPR. The settings on record: isolated protein. It is filed as ADME. The procedure, abridged: as §2
In data set [19] the target is T1, Albumin. Nature of the data set: Binding affinity to human serum albumin assessed as fraction of binding sites occupied by compound at 245 ug/ml by SPR. It is filed as ADME. The settings on record: isolated protein. In a few lines: as §2
Data set [20] deals with T1, Albumin. Nature of the data set: Binding affinity to human serum albumin assessed as fraction of binding sites occupied by compound at 80 to 120 ug/ml by SPR. It is filed as ADME. The following applies: isolated protein. In a few lines: as §2
For data set [21], the target named is T1, Albumin. Briefly: Binding affinity to human serum albumin assessed as fraction of binding sites occupied by compound at >325 ug/ml by SPR. The following applies: isolated protein. It is filed as ADME. In a few lines: as §2

As usually defined, the MIC is the least concentration at which growth counts as inhibited. The Kd is a measure of binding affinity in units of concentration. High values mean a looser complex, low ones a tighter complex.

Converted amounts (≈) assume the structure as drawn.

T1 sequence (P02768 whole entry): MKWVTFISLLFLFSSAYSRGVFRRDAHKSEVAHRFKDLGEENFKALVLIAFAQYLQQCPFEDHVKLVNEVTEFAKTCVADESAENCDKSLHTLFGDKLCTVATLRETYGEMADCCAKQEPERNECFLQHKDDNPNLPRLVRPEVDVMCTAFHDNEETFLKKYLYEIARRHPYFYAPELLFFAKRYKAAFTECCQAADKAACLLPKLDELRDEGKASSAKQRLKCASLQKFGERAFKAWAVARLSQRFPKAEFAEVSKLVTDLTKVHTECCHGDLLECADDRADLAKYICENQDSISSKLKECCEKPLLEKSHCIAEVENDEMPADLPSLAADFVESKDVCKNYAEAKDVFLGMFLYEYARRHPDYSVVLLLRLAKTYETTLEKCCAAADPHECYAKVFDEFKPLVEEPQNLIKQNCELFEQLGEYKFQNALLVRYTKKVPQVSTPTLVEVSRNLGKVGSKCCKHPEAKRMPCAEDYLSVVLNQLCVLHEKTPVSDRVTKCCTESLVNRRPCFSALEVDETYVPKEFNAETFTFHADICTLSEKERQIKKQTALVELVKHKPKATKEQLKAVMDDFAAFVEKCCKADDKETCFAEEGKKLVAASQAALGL

On to `CO/N=C(\C(=O)N[C@@H]1C(=O)N2C(C(=O)O)=C(COC(C)=O)CS[C@H]12)c1csc(N)n1` [CEFOTAXIME], for which the MIC in data set [1] is 1 µg/mL; in data set [2], 1 µg/mL; in [3], 4 µg/mL; in [4] it was 0.781 µg/mL (≈ 1.71 µM); in data set [5], 2 µg/mL. Also, the affinity in [6], expressed as Kd, was 12 µM. Further, the Ratio is < 1 in [7], 0.5 in data set [9] and 1 in data set [10]. In data set [8], the fraction unbound was 0.97.

Turning to `CC[C@H]1OC(=O)[C@H](C)[C@@H](O[C@H]2C[C@@](C)(OC)[C@@H](O)[C@H](C)O2)[C@H](C)[C@@H](O[C@@H]2O[C@H](C)C[C@H](N(C)C)[C@H]2O)[C@](C)(O)C[C@@H](C)C(=O)[C@H](C)[C@@H](O)[C@]1(C)O` [ERYTHROMYCIN], the MIC came to 2 µg/mL in data set [1]; 2 µg/mL in [2]; 2 µg/mL in data set [3]; 0.195 µg/mL (≈ 0.266 µM) in data set [4]; 2 µg/mL in [5]. This compound came in with a dissociation constant (Kd) in [6] of 12 µM. Moreover, the Ratio in data set [7] is reported as < 1; in data set [11], 0.5. Besides, in data set [8], the fraction unbound was 0.81.

Consider `CC(=O)O[C@H]1C[C@@]2(C)[C@@H](C[C@@H](O)[C@H]3[C@@]4(C)CC[C@@H](O)[C@@H](C)[C@@H]4CC[C@@]32C)/C1=C(\CCC=C(C)C)C(=O)O` [FUSIDIC ACID], for which the minimum inhibitory concentration (MIC) was found to be 2 µg/mL in data set [1]; 256 µg/mL in [2]; 1020 µg/mL in data set [3]; 0.049 µg/mL (≈ 0.0948 µM) in data set [4]; 2 µg/mL in data set [5]. In data set [6], the dissociation constant (Kd) was determined as 12 µM. The Ratio is listed as < 1 in [7], 0.5 in [12], 1 in data set [13] and 1.5 in data set [14]. Further, the fraction unbound in data set [8] was 0.03.

Consider `CCC[C@@H]1C[C@@H](C(=O)N[C@@H]([C@H]2O[C@H](SC)[C@H](O)[C@@H](O)[C@H]2O)[C@@H](C)O)N(C)C1` [LINCOMYCIN], for which the MIC came to 2 µg/mL in data set [1]; 2 µg/mL in [2]; 2 µg/mL in [3]; 0.391 µg/mL (≈ 0.962 µM) in data set [4]; 1 µg/mL in data set [5]. The compound further came in with a Kd in [6] of 12 µM. For the same compound, the values for the Ratio in data set [7] and in data set [15] were < 1 and 0.5, respectively. In data set [8], the fraction unbound is 0.25.

In the case of `CN(C)c1ccc(O)c2c1C[C@H]1C[C@H]3[C@H](N(C)C)C(O)=C(C(N)=O)C(=O)[C@@]3(O)C(O)=C1C2=O` [MINOCYCLINE], the minimal inhibitory concentration (MIC) in data set [1] is 1 µg/mL; in [2], 4 µg/mL; in [3], 4 µg/mL; in [4] it was 0.195 µg/mL (≈ 0.426 µM); in data set [5] it was 1 µg/mL. In data set [6], the Kd was found to be 12 µM. The Ratio in [7] was < 1. The fraction unbound in [8] was 0.46.

As to `CO[C@@H]1[C@@H](OC(N)=O)[C@@H](O)[C@H](Oc2ccc3c(O)c(NC(=O)c4ccc(O)c(CC=C(C)C)c4)c(=O)oc3c2C)OC1(C)C` [NOVOBIOCIN], the minimum inhibitory concentration (MIC) in data set [1] was found to be 2 µg/mL; in [2] it was 256 µg/mL; in [3], 1020 µg/mL; in data set [4] it was 0.049 µg/mL (≈ 0.08 µM); in [5] it was 2 µg/mL. The same compound yielded a Kd in [6] of 12 µM. The Ratio in [7] was < 1; in data set [16], 0.5; in data set [17], 1; in [18], 1.5.

Take `CC1COc2c(N3CCN(C)CC3)c(F)cc3c(=O)c(C(=O)O)cn1c23` (configuration not stated) [OFLOXACIN]: the MIC turned out to be 1 µg/mL in data set [1]; 1 µg/mL in [2]; 2 µg/mL in [3]; 0.195 µg/mL (≈ 0.54 µM) in data set [4]; 2 µg/mL in [5]. The compound further registered a dissociation constant (Kd) in data set [6] of 12 µM.

Take `CO[C@H]1/C=C/O[C@@]2(C)Oc3c(C)c(O)c4c(O)c(c(/C=N/N5CCN(C)CC5)c(O)c4c3C2=O)NC(=O)/C(C)=C\C=C\[C@H](C)[C@H](O)[C@@H](C)[C@@H](O)[C@@H](C)[C@H](OC(C)=O)[C@@H]1C` [RIFAMPIN]: the MIC stood at 1 µg/mL in data set [1]; 4 µg/mL in data set [2]; 4 µg/mL in data set [3]; 0.049 µg/mL (≈ 0.0595 µM) in data set [4]; 2 µg/mL in data set [5]. Moreover, in data set [6], the Kd turned out to be 12 µM. The Ratio was < 1 in data set [7], 0.5 in [19], 1 in data set [20] and 1.5 in [21]. Besides, the fraction unbound in data set [8] was 0.36.

For the compound `CN[C@H](CC(C)C)C(=O)N[C@H]1C(=O)N[C@@H](CC(N)=O)C(=O)N[C@H]2C(=O)N[C@H]3C(=O)N[C@H](C(=O)N[C@H](C(=O)O)c4cc(O)cc(O)c4-c4cc3ccc4O)[C@H](O)c3ccc(c(Cl)c3)Oc3cc2cc(c3O[C@@H]2O[C@H](CO)[C@@H](O)[C@H](O)[C@H]2O[C@H]2C[C@](C)(N)[C@H](O)[C@H](C)O2)Oc2ccc(cc2Cl)[C@H]1O` [VANCOMYCIN], in data set [4], the lowest concentration to inhibit growth (MIC) was 0.781 µg/mL (≈ 0.539 µM). Further, in data set [6], the Kd stood at 12 µM. In addition, the fraction unbound in data set [8] was 0.9.
